# Source: PubChem BioAssay
# Shown are actives, neighbours in structure and some others; about 5.5% of the full set was active somewhere.
# WT yeast gro inh: growth inhibition of WT yeast, mitochondrial fusion screen; inhibition, % at 10 µM; 2.1% of 190,000 active; mitochondrial fusion phenotypic screen, WT strain; in the data active means inhibition above about 58%; tested in S. cerevisiae
# Yeast growth inh: chemicals that inhibit yeast BB579 growth in restrictive medium (lifespan-shortening candidates); 0.51% of 140,000 active; S. cerevisiae BB579 growth, OD615, 48 h; inhibition, % at 10 µM;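 active means inhibition above a set limit, 3 SD over the mean compound inhibition, cut at about 44% in these data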
#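 controls = amphotericin B 10 µg/mL, positive | assay system = DeaD yeast strain BB579 | schedule = 48 h compound exposure at 30 °C after 4 h preincubation | detection = OD615 turbidity measurement | medium = restrictive CSMM-D medium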
# Yeast lifespan up: yeast lifespan extension. AID 775. S. cerevisiae growth with nicotinamide, OD615; deaD strain in restrictive glucose medium. 0.68% of 130,000 active. inhibition of the nicotinamide effect, % at 10 µM;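 active means inhibition above a set limit, placed 3 SD over the median of all compounds, cut at about 26% in these data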;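 further: 0% = nicotinamide-treated wells and 100% = cells grown without nicotinamide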
#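 Assay system: DeaD-strain S. cerevisiae. Medium: CSMM-D glucose medium, restrictive. Reagent: nicotinamide, 1.5 mM, co-present with compound. Compound: 10 µM single point, 0.25% DMSO. Schedule: culture preincubation 4 h, compound exposure 48 h, both 30 °C. Detection: absorbance at 615 nm.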
# KCC2 mod: KCC2 (human) Cl- transport modulation | Q9H2X9 | KCC2 cells, thallium flux FluoZin-2 fluorescence | B-score of Tl+ flux slope (higher = more flux/activation; lower = inhibition) at 10 µM | 2.2% of 190,000 active | AID 1456;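 active means thallium flux slope and its plate-corrected score both differing from the plate sample mean at a set confidence after two filtering rounds, in either direction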;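 further: slope of fluorescence scaled to starting intensity during 10 to 20 s after thallium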
# Target sequence (Q9H2X9 whole entry, looked up): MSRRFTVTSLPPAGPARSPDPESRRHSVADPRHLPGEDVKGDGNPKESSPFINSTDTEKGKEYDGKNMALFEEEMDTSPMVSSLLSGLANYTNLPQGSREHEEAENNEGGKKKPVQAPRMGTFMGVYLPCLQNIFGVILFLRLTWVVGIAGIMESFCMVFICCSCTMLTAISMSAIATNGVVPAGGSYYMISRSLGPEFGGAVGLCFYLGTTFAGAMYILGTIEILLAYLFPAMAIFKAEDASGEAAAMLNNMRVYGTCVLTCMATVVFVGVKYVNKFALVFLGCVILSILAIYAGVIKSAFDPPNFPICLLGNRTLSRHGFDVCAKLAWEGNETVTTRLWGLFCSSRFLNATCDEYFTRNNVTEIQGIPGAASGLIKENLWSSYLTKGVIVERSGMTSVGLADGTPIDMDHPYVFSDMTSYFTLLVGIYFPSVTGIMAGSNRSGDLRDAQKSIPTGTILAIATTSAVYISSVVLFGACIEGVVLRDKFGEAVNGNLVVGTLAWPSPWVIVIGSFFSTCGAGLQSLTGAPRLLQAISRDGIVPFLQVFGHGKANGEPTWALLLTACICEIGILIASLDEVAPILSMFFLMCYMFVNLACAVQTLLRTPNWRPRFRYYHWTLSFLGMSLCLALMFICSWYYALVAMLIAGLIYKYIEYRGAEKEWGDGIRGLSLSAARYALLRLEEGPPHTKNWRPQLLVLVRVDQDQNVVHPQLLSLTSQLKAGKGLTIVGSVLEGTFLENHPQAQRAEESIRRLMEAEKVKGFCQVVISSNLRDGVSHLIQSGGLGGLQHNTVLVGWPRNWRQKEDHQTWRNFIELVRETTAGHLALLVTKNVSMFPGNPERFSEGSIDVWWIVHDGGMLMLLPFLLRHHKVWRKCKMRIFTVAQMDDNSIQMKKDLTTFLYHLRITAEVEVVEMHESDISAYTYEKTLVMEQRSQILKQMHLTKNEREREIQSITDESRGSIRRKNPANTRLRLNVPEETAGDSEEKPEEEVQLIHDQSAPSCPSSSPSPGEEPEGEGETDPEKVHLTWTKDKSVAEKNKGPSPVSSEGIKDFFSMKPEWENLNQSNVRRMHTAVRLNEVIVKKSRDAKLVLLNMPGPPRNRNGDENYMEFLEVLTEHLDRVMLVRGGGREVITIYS
# RAM network inh: inhibitors of the yeast RAM network; S. cerevisiae dse1pr::URA3 reporter, 5-FOA growth OD615, 2 d; analog-sensitive cbk1-as2 kinase mutant strain; inhibition, % at 50 µM; 1.8% of 190,000 active; AID 868;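 active means inhibition above a set limit, 3 SD over mean compound inhibition, cut at about 8.4% in these data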;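 further: 0% = DMSO-only wells with no growth and 100% = 10 µM 1-NA-PP1 full growth; inhibition rescues growth on 5-FOA so higher OD means more RAM inhibition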
# Starred values were filed as active, the others as inactive; . = no result shown.
SMILES,WT yeast gro inh,Yeast growth inh,Yeast lifespan up,KCC2 mod,RAM network inh
O=C(NC(=S)NC1C2CC3CC(C2)CC1C3)C12CC3CC(CC(C3)C1)C2 (configuration not stated),63*,-22,-1,0.17,5
CC1CCCCN1C(=S)NCc1ccco1 (configuration not stated),-7,.,.,-0.12,1
S=c1nc(-c2ccccc2)n(CCCn2ccnc2)c2c1CCCC2,10,-11,-5,0.93,-1
COc1cc(C(=O)NCc2nnc(SCC(=O)N3CCOCC3)o2)cc(OC)c1OC,-6,.,.,-0.52,3
Cc1nn(-c2ccccc2)c(Cl)c1/C=C1\N=C(c2ccccc2)OC1=O,.,.,.,-0.039,.
CCOc1cc2[nH]c(=S)n(CCOC)c(=O)c2cc1OCC,1,-49,-17,0.014,2
COc1cnc(-c2ccccn2)nc1Oc1ccc(Cl)c2ccccc12,-5,-3,-19,-0.72,-2
COc1ccc(NC(=O)c2oc3ccccc3c2NC(=O)COc2ccccc2OC)c(OC)c1,64*,-47,-17,.,5
Cc1ccc(F)cc1NC(=O)CSc1ncccn1,-1,.,.,-0.31,-1
Cc1ccc(-c2nnn(CC(=O)N(c3ccc4c(c3)OCCO4)C(C(=O)NCC3CCCO3)c3ccc(F)cc3)n2)o1 (configuration not stated),-11,.,.,-0.2,0
Clc1ccc(-c2csc(N/N=C/c3cccnc3)n2)c(Cl)c1,9,-11,-6,0.47,2
CC(C)OC(=O)CSc1nnc(-c2ccc(Cl)cc2Cl)o1,0,-19,-26,.,2
CC(=O)c1cccc(NC(=S)NC(=O)c2cccc(C)c2)c1,-1,-34,-8,8.4*,5
CCOC(=O)c1sc(NC(=O)CSc2nccc(C)n2)nc1C,1,.,.,-0.19,8.5*
O=C(c1ccc(-c2nnc(-c3ccccc3)o2)cc1)N1CCCCCC1,65*,-9,-19,.,2
CC(C)c1nnc(NC(=O)CSc2nnc(NC(=O)c3c(F)cccc3F)s2)s1,-10,.,.,0.1,10*
CNC(=S)N1CCN(c2ccc([N+](=O)[O-])cc2)CC1,67*,-34,-27,0.89,0
C/C(=N/NC(=O)c1cc2ccccc2cc1O)C1C(=O)c2ccccc2C1=O,8,-39,1,-2.8*,1
CC1CC(CC(=O)NC(=S)Nc2ccccc2Cl)C(=O)O1 (configuration not stated),14,.,.,-0.079,0
Cc1sc2ncnc(SCC(=O)NC(C)(C)C)c2c1C,-10,.,.,0.42,2
Cc1ccc(Nc2nc(N3CCN(C)CC3)nc(N)c2[N+](=O)[O-])cc1C,83*,-1,-7,-0.72,1
CSC1=N/C(=C\c2ccccc2Cl)C(=O)N1N(C)C,.,.,.,0.44,.
CCc1nc2nc(C)cc(Nc3cccc(C(F)(F)F)c3)n2n1,15,-41,1,-1.1,-1
CCCCCNCC(=O)Nc1cccc(C(=O)Nc2cccc(C(F)(F)F)c2)c1,78*,.,.,0.84,-2
Cc1ccc(CCSc2ccc(F)cc2)cn1,.,.,.,-1.7,.
SMILES,WT yeast gro inh,Yeast growth inh,Yeast lifespan up,KCC2 mod,RAM network inh
Cc1ccccc1C(=O)Oc1ccc(Br)cc1C(=S)N1CCCC1,3,-41,2,0.094,9.8*
O=C(CN1CCN(CC(=O)Nc2ccccn2)CC1)Nc1ccccn1,8,10,1,-4.3*,0
Cc1ccc(C(=O)NC(NC(=O)c2ccc(C)cc2)c2cccc([N+](=O)[O-])c2)cc1,2,-19,-3,-0.93,8
CCCCOCC1CN(c2ccccc2)C(=O)CS1 (configuration not stated),7,-30,3,0.11,1
CCOC(=O)c1oc2ccc(/C=N/O)c(Cl)c2c1C,4,.,.,-0.66,1
Cc1c(C)n(C)c2ccc(C(=O)Nc3cccc4ccccc34)cc12,34,-31,-12,-2.7,5
CN1/C(=C\C(=O)Nc2ccc(Br)cc2)C(C)(C)c2ccccc21,87*,-43,-4,-0.26,1
Cc1ccccc1-c1ccc(=O)n(CC(=O)Nc2ccc(S(=O)(=O)N(C)C)cc2)n1,2,.,.,-0.72,8.9*
O=C(/C=C/c1ccccc1)Nc1cccc(S(=O)(=O)Nc2ccccc2F)c1,55,-8,9,2.3,9.3*
CNC(=S)/N=C/NOCc1ccc(Cl)cc1Cl,62*,.,.,0.075,1
CC(=O)NCCn1c(SCc2ccc(C)cc2)nc2ccccc2c1=O,65*,-36,-17,-0.069,2
CCOC(=O)c1c(NC(=S)NC)sc2c1CC(C)(C)SC2,5,-64,5,37*,4
COc1ccc(-c2noc(CCC(=O)Nc3nc4ccccc4s3)n2)cc1,7,-44,-4,.,4
CCCCNC(=O)Nc1ccccc1CC,.,.,.,-1.1,.
COc1cccc(CC2(CO)CCCN(Cc3[nH]c4ccc(C)cc4c3C)C2)c1 (configuration not stated),81*,.,.,0.076,1
O=C(COc1ccc([N+](=O)[O-])cc1)N(Cc1ccccc1)Cc1ccccc1,31,-24,44,0.012,11*
CCOC(=O)/C(=C\c1ccc(Cl)cc1)c1nc2sc(C)c(C)c2c(=O)[nH]1,50,-14,32*,0.89,3
CC[n+]1c(/C=C2\C=C(C)CC(C)(C)C2)sc2ccccc21,14,-15,40*,-0.75,2
Cc1onc(-c2ccccc2Cl)c1C(=O)Nc1nnc(-c2ccc(Br)cc2)s1,68*,-24,-6,0.2,4
Nc1nc(-c2ccccc2)c(N=Nc2ccccc2Cl)s1,16,-22,-2,-1.1,9.2*
CN1CCN(c2ccc(-c3ccnn3C(=O)Nc3cccc(C(F)(F)F)c3)cc2)CC1,68*,.,.,0.84,0
COc1cc(O)cc(O)c1C(=O)/C=C/c1ccccc1,9,.,.,-1.7,5
C(=N\n1c2ccccc2c2ccccc21)/c1ccccc1,-2,-15,1,0.54,8
O=C(Nc1ccc(Cl)c(Cl)c1)Nc1ccc(Br)cc1F,81*,-49,-3,1.4,7
COc1ccc(N2CCN(C(c3cccs3)C(C)NS(C)(=O)=O)CC2)cc1 (configuration not stated),2,.,.,0.3,1
CCN(C(=O)c1ccccc1)c1ccc([N+](=O)[O-])cc1,-4,-29,0,0.44,-1
O=C(c1ccccc1)N1CCN(C(=S)NCc2ccco2)CC1,5,.,.,0.55,-1
N#CC1(NC(=O)CN2CCc3ccccc3C2)CCCC1,17,.,.,-0.37,2
